Reference: ChEMBL document CHEMBL5136970, “Influence of ring size in conformationally restricted ring I analogs of paromomycin on antiribosomal and antibacterial activity” (RSC Med Chem, 2021)
pIC50: −log10 of the molar value. In brackets after ≈: the same amount, converted by molar mass.

Legend:
[1] = target: Bacterial 70S ribosome; experiment: Inhibition of Mycobacterium smegmatis wild type ribosomes assessed as inhibition of translation activity using Firefly luciferase mRNA reporter based luminescence analysis; type: subcellular, Mycolicibacterium smegmatis
Method in brief: (§1)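 Cell-free ribosomal translation inhibition with IC50 reported in μM. Values were determined in duplicate or more, except for a few compounds in the mitochondrial hybrid assays, where limited material allowed fewer runs.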

[2] = Inhibition of human mitochondrial ribosome Mit 13 hybridized with Mycobacterium smegmatis ribosome assessed as inhibition of translation activity using Firefly luciferase mRNA reporter based luminescence analysis
Method in brief: (§2)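 Cell-free ribosomal translation assay. IC50 reported in μM ± STD, determined in duplicate or more, with fewer replicates for a few compounds where material was limited.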

[3] = Inhibition of human mitochondrial ribosome Mit 13 A1555G mutant hybridized with Mycobacterium smegmatis ribosome assessed as inhibition of translation activity using Firefly luciferase mRNA reporter based luminescence analysis; method in brief: as §1
[4] = Inhibition of human cytoplasmic ribosome Cyt 14 hybridized with Mycobacterium smegmatis ribosome assessed as inhibition of translation activity using Firefly luciferase mRNA reporter based luminescence analysis; method in brief: as §2
[5] = Selectivity ratio of IC50 for inhibition of human mitochondrial ribosome Mit 13 hybridized with Mycobacterium smegmatis ribosome to IC50 for inhibition of Mycobacterium smegmatis wild type ribosomes
[6] = Selectivity ratio of IC50 for inhibition of human mitochondrial ribosome Mit 13 A1555G mutant hybridized with Mycobacterium smegmatis ribosomes to IC50 for inhibition of Mycobacterium smegmatis wild type ribosomes
[7] = Selectivity ratio of IC50 for inhibition of human cytoplasmic ribosome Cyt 14 hybridized with Mycobacterium smegmatis ribosomes to IC50 for inhibition of Mycobacterium smegmatis wild type ribosomes
[8] = tested on: Staphylococcus aureus; experiment: Antibacterial activity against methicillin-resistant Staphylococcus aureus AG038; type: functional
[9] = tested on: Escherichia coli; experiment: Antibacterial activity against Escherichia coli AG001; type: functional
[10] = tested on: Acinetobacter baumannii; experiment: Antibacterial activity against Acinetobacter baumannii AG225; type: functional
[11] = tested on: Klebsiella pneumoniae; experiment: Antibacterial activity against Klebsiella pneumoniae AG215; type: functional
[12] = tested on: Enterobacter cloacae; experiment: Antibacterial activity against Enterobacter cloacae AG290; type: functional
[13] = tested on: Pseudomonas aeruginosa; experiment: Antibacterial activity against Pseudomonas aeruginosa AG031; type: functional

| Compound | pIC50 [1] | pIC50 [2] | pIC50 [3] | pIC50 [4] | Ratio IC50 [5] | Ratio IC50 [6] | Ratio IC50 [7] | MIC [8] | MIC [9] | MIC [10] | MIC [11] | MIC [12] | MIC [13] |
| --- | --- | --- | --- | --- | --- | --- | --- | --- | --- | --- | --- | --- | --- |
| C[C@@H]1C[C@H](O)[C@H]2O[C@H](O[C@H]3[C@H](O[C@@H]4O[C@H](CO)[C@@H](O[C@H]5O[C@@H](CN)[C@@H](O)[C@H](O)[C@H]5N)[C@H]4O)[C@@H](O)[C@H](N)C[C@@H]3N)[C@H](N)[C@@H](O)[C@@H]2O1 | 7.20 | 3.60 | 4.70 | 4.47 | 3970 | 317 | 540 | 4 µg/mL (≈ 6.1 µM) | 4 µg/mL (≈ 6.1 µM) | 4 µg/mL (≈ 6.1 µM) | 2 µg/mL (≈ 3.05 µM) | 2 µg/mL (≈ 3.05 µM) | 32 µg/mL (≈ 48.8 µM) |
| C[C@@H]1C[C@@H](O)[C@H]2O[C@H](O[C@H]3[C@H](O[C@@H]4O[C@H](CO)[C@@H](O[C@H]5O[C@@H](CN)[C@@H](O)[C@H](O)[C@H]5N)[C@H]4O)[C@@H](O)[C@H](N)C[C@@H]3N)[C@H](N)[C@@H](O)[C@@H]2O1 | 6.05 | 3.43 | 3.49 | 3.58 | 418 | 367 | 299 | 32 µg/mL (≈ 48.8 µM) | 32 µg/mL (≈ 48.8 µM) | 32 µg/mL (≈ 48.8 µM) | 16 µg/mL (≈ 24.4 µM) | 32 µg/mL (≈ 48.8 µM) | > 128 µg/mL |
| NC[C@@H]1O[C@H](O[C@H]2[C@@H](O)[C@H](O[C@@H]3[C@@H](O)[C@H](N)C[C@H](N)[C@H]3O[C@H]3O[C@H]4[C@@H](OCC[C@H]4O)[C@H](O)[C@H]3N)O[C@@H]2CO)[C@H](N)[C@@H](O)[C@@H]1O | 5.48 | 3.26 | 3.22 | 3.25 | 168 | 182 | 169 | 32 µg/mL (≈ 49.9 µM) | 128 µg/mL (≈ 199 µM) | 64 µg/mL (≈ 99.7 µM) | 64 µg/mL (≈ 99.7 µM) | 64 µg/mL (≈ 99.7 µM) | > 128 µg/mL |
| NC[C@@H]1O[C@H](O[C@H]2[C@@H](O)[C@H](O[C@@H]3[C@@H](O)[C@H](N)C[C@H](N)[C@H]3O[C@H]3O[C@H]4[C@@H](OC[C@H]4O)[C@H](O)[C@H]3N)O[C@@H]2CO)[C@H](N)[C@@H](O)[C@@H]1O | 6.70 | 3.88 | 3.93 | 3.56 | 655 | 585 | 1380 | 8 µg/mL (≈ 12.7 µM) | 16 µg/mL (≈ 25.5 µM) | 8 µg/mL (≈ 12.7 µM) | 4 µg/mL (≈ 6.37 µM) | 8 µg/mL (≈ 12.7 µM) | > 64 µg/mL |
| NC[C@@H]1O[C@H](O[C@H]2[C@@H](O)[C@H](O[C@@H]3[C@@H](O)[C@H](N)C[C@H](N)[C@H]3O[C@H]3O[C@H]4[C@@H](OCCC[C@@H]4O)[C@H](O)[C@H]3N)O[C@@H]2CO)[C@H](N)[C@@H](O)[C@@H]1O | 7.15 | 3.61 | 4.38 | 4.25 | 3420 | 592 | 789 | 2 µg/mL (≈ 3.05 µM) | 4 µg/mL (≈ 6.1 µM) | 4 µg/mL (≈ 6.1 µM) | 2 µg/mL (≈ 3.05 µM) | 2 µg/mL (≈ 3.05 µM) | 64 µg/mL (≈ 97.6 µM) |
| NC[C@@H]1O[C@H](O[C@H]2[C@@H](O)[C@H](O[C@@H]3[C@@H](O)[C@H](N)C[C@H](N)[C@H]3O[C@H]3O[C@H]4[C@@H](OCC[C@@H]4O)[C@H](O)[C@H]3N)O[C@@H]2CO)[C@H](N)[C@@H](O)[C@@H]1O | 6.92 | 3.64 | 3.88 | 3.92 | 1920 | 1100 | 1000 | 2 µg/mL (≈ 3.12 µM) | 8 µg/mL (≈ 12.5 µM) | 8 µg/mL (≈ 12.5 µM) | 4 µg/mL (≈ 6.23 µM) | 4 µg/mL (≈ 6.23 µM) | > 128 µg/mL |
| NC[C@@H]1O[C@H](O[C@H]2[C@@H](O)[C@H](O[C@@H]3[C@@H](O)[C@H](N)C[C@H](N)[C@H]3O[C@H]3O[C@H]4[C@@H](OC[C@@H]4O)[C@H](O)[C@H]3N)O[C@@H]2CO)[C@H](N)[C@@H](O)[C@@H]1O | 6.89 | 3.82 | – | 4.40 | 943 | – | 250 | 16 µg/mL (≈ 25.5 µM) | 32 µg/mL (≈ 51 µM) | 32 µg/mL (≈ 51 µM) | 16 µg/mL (≈ 25.5 µM) | 32 µg/mL (≈ 51 µM) | > 128 µg/mL |
| NC[C@@H]1O[C@H](O[C@H]2[C@@H](O)[C@H](O[C@@H]3[C@@H](O)[C@H](N)C[C@H](N)[C@H]3O[C@H]3O[C@H](CO)[C@@H](O)[C@H](O)[C@H]3N)O[C@@H]2CO)[C@H](N)[C@@H](O)[C@@H]1O [PAROMOMYCIN] | 7.48 | 3.88 | 4.92 | 4.43 | 3970 | 364 | 1120 | 2 µg/mL (≈ 3.25 µM) | 2 µg/mL (≈ 3.25 µM) | 2 µg/mL (≈ 3.25 µM) | 1 µg/mL (≈ 1.62 µM) | 2 µg/mL (≈ 3.25 µM) | > 128 µg/mL |
| NC[C@@H]1O[C@H](O[C@H]2[C@@H](O)[C@H](O[C@@H]3[C@@H](O)[C@H](N)C[C@H](N)[C@H]3O[C@H]3O[C@H]4[C@@H](OCCC[C@H]4O)[C@H](O)[C@H]3N)O[C@@H]2CO)[C@H](N)[C@@H](O)[C@@H]1O | 5.82 | 3.29 | 3.26 | – | 342 | 363 | – | 32 µg/mL (≈ 48.8 µM) | 64 µg/mL (≈ 97.6 µM) | 32 µg/mL (≈ 48.8 µM) | 32 µg/mL (≈ 48.8 µM) | 32 µg/mL (≈ 48.8 µM) | > 128 µg/mL |
